The record followed here is ChEMBL document CHEMBL1629526, “4-[1-(Substituted aryl/alkyl carbonyl)-benzoimidazol-2-yl]-benzenesulfonic acids: synthesis, antimicrobial activity, QSAR studies, and antiviral evaluation” (Eur J Med Chem, 2010).

In one series the test system is Staphylococcus aureus. Description: Antimicrobial activity against Staphylococcus aureus after 24 hrs by tube dilution method. The series is classed as functional.
A further series relates to Bacillus subtilis. Briefly: Antimicrobial activity against Bacillus subtilis after 24 hrs by tube dilution method. Format: functional. Put shortly: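 Serial dilutions in double-strength nutrient broth (I.P.) with ciprofloxacin as reference, tube dilution, incubated 37 °C for 24 h. MIC is the lowest concentration that inhibited growth.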
A further series deals with Escherichia coli. Description: Antimicrobial activity against Escherichia coli after 24 hrs by tube dilution method. The series is classed as functional.
The next series relates to Candida albicans. Briefly: Antimicrobial activity against Candida albicans after 48 hrs by tube dilution method. Format: functional.
A further series has as its system Aspergillus niger. Briefly: Antimicrobial activity against Aspergillus niger after 7 days by tube dilution method. As to conditions: 168 h. The series is classed as functional.
A short description of series [1]: Cytotoxicity against cat CRFK cells assessed as cell viability by MTS assay. The series is classed as cell-based, Felis catus. The procedure, abridged:
(§1)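 Uninfected cultures were run in parallel with the antiviral assays. Viability was read by colorimetric formazan MTS assay.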
Background: Tetrazolium dyes change colour on reduction, which living cells bring about.

Another series deals with Felid alphaherpesvirus 1. Description: Antiviral activity against Feline herpesvirus 1 infected in cat CRFK cells assessed as inhibition of virus induced cytopathicity after 2 to 4 days by MTS assay. Format: functional, organism-based. As to conditions: Felid alphaherpesvirus 1, CRFK.
For the next series, the system named is Feline coronavirus. Briefly: Antiviral activity against Feline coronavirus infected in cat CRFK cells assessed as inhibition of virus induced cytopathicity after 2 to 4 days by MTS assay. The series is classed as functional, organism-based. As to conditions: Alphacoronavirus 1, CRFK. On the technique in general: Protection from cytopathic effect is a common read-out in antiviral testing.

Series [2] in a line: Cytotoxicity against human HEL cells assessed as altered cell morphology. The series is classed as cell-based. Put shortly:
(§2)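 Uninfected cell cultures run alongside the antiviral assays, exposed to serial compound dilutions and incubated at 37 °C for 2–4 days. Toxicity was scored microscopically and reported as the minimum cytotoxic concentration (MCC), the lowest concentration causing a detectable change in normal cell morphology.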

For series [3], the system named is Human alphaherpesvirus 1. Briefly: Antiviral activity against Herpes simplex virus 1 KOS infected in HEL cells assessed as inhibition of virus induced cytopathicity after 2 to 4 days by MTS assay. Format: functional, organism-based. As to conditions: Human alphaherpesvirus 1, KOS.
For another series, the system named is Human alphaherpesvirus 2. Briefly: Antiviral activity against Herpes simplex virus 2 G infected in HEL cells assessed as inhibition of virus induced cytopathicity after 2 to 4 days by MTS assay. Format: functional, organism-based. As to conditions: Human alphaherpesvirus 2, strain G.
Another series relates to Vaccinia virus. Briefly: Antiviral activity against Vaccinia virus infected in HEL cells assessed as inhibition of virus induced cytopathicity after 2 to 4 days by MTS assay. The series is classed as functional, organism-based. As to conditions: Orthopoxvirus vaccinia.
For series [4], the system named is Vesicular stomatitis virus. Briefly: Antiviral activity against Vesicular stomatitis virus infected in HEL cells assessed as inhibition of virus induced cytopathicity after 2 to 4 days by MTS assay. Format: functional, organism-based.
The subject of series [5] is Human alphaherpesvirus 1. Briefly: Antiviral activity against thymidine kinase deficient acyclovir-resistant Herpes simplex virus 1 KOS infected in HEL cells assessed as inhibition of virus induced cytopathicity after 2 to 4 days by MTS assay. As to conditions: Human alphaherpesvirus 1, KOS. Format: functional, organism-based.
The subject of a further series is HeLa. Briefly: Cytotoxicity against human HeLa cells assessed as cell viability by MTS assay. The series is classed as cell-based. As to conditions: hela. The procedure, abridged:
as §1

Series [6] in a line: Cytotoxicity against human HeLa cells assessed as altered cell morphology. The series is classed as cell-based. Put shortly: as §2
The test system of series [7] is Vesicular stomatitis virus. Briefly: Antiviral activity against Vesicular stomatitis virus infected in human HeLa cells assessed as inhibition of virus induced cytopathicity by visual scoring of CPE. The series is classed as functional, organism-based.
Series [8] deals with Vesicular stomatitis virus. Description: Antiviral activity against Vesicular stomatitis virus infected in human HeLa cells assessed as inhibition of virus induced cytopathicity after 2 to 4 days by MTS assay. The series is classed as functional, organism-based.
In series [9] the test system is Coxsackievirus B4. Description: Antiviral activity against coxsackievirus B4 infected in human HeLa cells assessed as inhibition of virus induced cytopathicity by visual scoring of CPE. As to conditions: Enterovirus B. The series is classed as functional, organism-based.
Series [10] has as its system Coxsackievirus B4. Briefly: Antiviral activity against coxsackievirus B4 infected in human HeLa cells assessed as inhibition of virus induced cytopathicity after 2 to 4 days by MTS assay. The series is classed as functional, organism-based. As to conditions: Enterovirus B.
For series [11], the system named is Respiratory syncytial virus. Briefly: Antiviral activity against Respiratory syncytial virus infected in human HeLa cells assessed as inhibition of virus induced cytopathicity by visual scoring of CPE. The series is classed as functional, organism-based.
In series [12] the test system is Respiratory syncytial virus. Briefly: Antiviral activity against Respiratory syncytial virus infected in human HeLa cells assessed as inhibition of virus induced cytopathicity after 2 to 4 days by MTS assay. Format: functional, organism-based.
The next series relates to MDCK. Briefly: Cytotoxicity against MDCK cells assessed as cell viability by MTS assay. Format: cell-based, Canis lupus familiaris. As to conditions: dog, mdck. The procedure, abridged: as §1
Series [13] in a line: Cytotoxicity against MDCK cells assessed as altered cell morphology. As to conditions: dog. Format: cell-based, Canis lupus familiaris. The procedure, abridged: as §2
Series [14] concerns Influenza A virus. Briefly: Antiviral activity against Influenza A H3N2 virus subtype infected in MDCK cells assessed as inhibition of virus induced cytopathicity by visual scoring of CPE. The series is classed as functional, organism-based.
Series [15] deals with Influenza A virus. Briefly: Antiviral activity against Influenza A H3N2 virus subtype infected in MDCK cells assessed as inhibition of virus induced cytopathicity after 2 to 4 days by MTS assay. The series is classed as functional, organism-based.
Series [16] has as its system Influenza B virus. Briefly: Antiviral activity against Influenza B virus infected in MDCK cells assessed as inhibition of virus induced cytopathicity by visual scoring of CPE. The series is classed as functional, organism-based.
Series [17] has as its system Influenza B virus. Description: Antiviral activity against Influenza B virus infected in MDCK cells assessed as inhibition of virus induced cytopathicity after 2 to 4 days by MTS assay. Format: functional, organism-based.
The nature of series [18]: Cytotoxicity against african green monkey Vero cells assessed as altered cell morphology. As to conditions: chlorocebus sabaeus. The series is classed as cell-based. Put shortly: as §2
The next series relates to Human respirovirus 3. Briefly: Antiviral activity against parainfluenza-3 virus infected in african green monkey Vero cells assessed as inhibition of virus induced cytopathicity after 2 to 4 days by MTS assay. The series is classed as functional, organism-based. As to conditions: Human respirovirus 3, Vero.
In series [19] the test system is Mammalian orthoreovirus 1. Description: Antiviral activity against Reovirus 1 virus infected in african green monkey Vero cells assessed as inhibition of virus induced cytopathicity after 2 to 4 days by MTS assay. Format: functional, organism-based. As to conditions: Mammalian orthoreovirus 1, Vero.
For another series, the system named is Sindbis virus. Description: Antiviral activity against Sindbis virus infected in african green monkey Vero cells assessed as inhibition of virus induced cytopathicity after 2 to 4 days by MTS assay. The series is classed as functional, organism-based.
The subject of series [20] is Coxsackievirus B4. Briefly: Antiviral activity against Coxsackie virus B4 infected in african green monkey Vero cells assessed as inhibition of virus induced cytopathicity after 2 to 4 days by MTS assay. Format: functional, organism-based. As to conditions: Enterovirus B.
For the next series, the system named is Punta Toro virus. Description: Antiviral activity against Punta Toro virus infected in african green monkey Vero cells assessed as inhibition of virus induced cytopathicity after 2 to 4 days by MTS assay. The series is classed as functional, organism-based.

Values after ≈ are worked out from the molar mass of the structure shown.

A word on the MBC: it is the smallest concentration meeting the test's criterion for killing. The term MFC denotes the smallest concentration meeting the test's criterion for killing the fungus. One may read the CC50 as the concentration that lowers cell viability or growth by half. The EC50 is the concentration needed to bring the measured effect to its halfway point.

Regarding `Cc1ccccc1C(=O)n1c(-c2ccc(S(=O)(=O)O)cc2)nc2ccccc21`, the MBC was 6.25 µg/mL (≈ 15.9 µM) against Staphylococcus aureus, more than 50 µg/mL in the series on Bacillus subtilis and 3.12 µg/mL (≈ 7.95 µM) against Escherichia coli. Besides, the minimum fungicidal concentration (MFC) against Candida albicans is 50 µg/mL (≈ 127 µM); with Aspergillus niger it was more than 50 µg/mL. Further, the CC50 (in series [1] (crfk); in the series on HeLa; in the series with MDCK) was more than 100 µg/mL in each case. The EC50 (with Felid alphaherpesvirus 1; in the series with Feline coronavirus; in the series on Human alphaherpesvirus 1 [3]; with Human alphaherpesvirus 2; with Vaccinia virus; in [4]) was more than 100 µg/mL throughout. The EC50 (in the series on Human alphaherpesvirus 1 [5]; in series [7]; in [8]; in the series with Coxsackievirus B4 [9]; in the series with Coxsackievirus B4 [10]; in series [11]) was more than 100 µg/mL each time. In addition, the EC50 (in [12]; with Influenza A virus [14]; with Influenza A virus [15]; with Influenza B virus [16]; in the series on Influenza B virus [17]; with Human respirovirus 3) was more than 100 µg/mL throughout. For the same molecule, the EC50 (in series [19]; in the series with Sindbis virus; in the series on Coxsackievirus B4 [20]; in the series on Punta Toro virus) was more than 100 µg/mL throughout. Further, the MCC in series [2], in series [6], in series [13] and in [18] was more than 100 µg/mL each time.
As to `Cc1ccc(C(=O)n2c(-c3ccc(S(=O)(=O)O)cc3)nc3ccccc32)cc1`, the MBC amounted to 12.5 µg/mL (≈ 31.9 µM) against Staphylococcus aureus, 6.25 µg/mL (≈ 15.9 µM) in the series on Bacillus subtilis and 25 µg/mL (≈ 63.7 µM) with Escherichia coli. Further, the figures for the MFC in the series on Candida albicans and against Aspergillus niger were 50 µg/mL (≈ 127 µM) and more than 50 µg/mL, respectively. For the same molecule, the CC50 (in [1] (crfk); with HeLa; in the series with MDCK) was more than 100 µg/mL each time. For the same molecule, the EC50 (in the series on Felid alphaherpesvirus 1; in the series on Feline coronavirus; with Human alphaherpesvirus 1 [3]; in the series on Human alphaherpesvirus 2; in the series with Vaccinia virus; in [4]) was more than 100 µg/mL throughout. Besides, the EC50 (in the series with Human alphaherpesvirus 1 [5]; in series [7]; in series [8]; in the series with Coxsackievirus B4 [9]; with Coxsackievirus B4 [10]; in [11]) was more than 100 µg/mL each time. Moreover, the EC50 (in series [12]; in the series with Influenza A virus [14]; in the series on Influenza A virus [15]; with Influenza B virus [16]; with Influenza B virus [17]; with Human respirovirus 3) was more than 100 µg/mL throughout. The EC50 (in series [19]; in the series on Sindbis virus; in the series with Coxsackievirus B4 [20]; in the series with Punta Toro virus) was more than 100 µg/mL in each case. Further, the MCC in series [2], in series [6], in series [13] and in series [18] was more than 100 µg/mL in each case.
As for `Nc1ccn(C[C@@H](CO)OCP(=O)(O)O)c(=O)n1.O.O` [CIDOFOVIR], the MCC in [2] is more than 250 µg/mL. Moreover, the EC50 is 0.4 µg/mL with Human alphaherpesvirus 1 [3], 0.2 µg/mL with Human alphaherpesvirus 2, more than 250 µg/mL in the series on Vaccinia virus and more than 250 µg/mL in the series with Human alphaherpesvirus 1 [5].
As to `Nc1nc2c(ncn2COC(CO)CO)c(=O)[nH]1` [GANCICLOVIR], the CC50 in [1] (CRFK cells, read-out: CC50) was more than 100 µg/mL. Besides, the EC50 in the series with Felid alphaherpesvirus 1 is more than 100 µg/mL; in the series on Feline coronavirus, 1.7 µg/mL (≈ 6.66 µM); in the series on Human alphaherpesvirus 1 [3] it was 0.03 µg/mL (≈ 0.118 µM); in the series with Human alphaherpesvirus 2 it was 0.03 µg/mL (≈ 0.118 µM); with Human alphaherpesvirus 1 [5], 58 µg/mL (≈ 227 µM). In [2], the MCC is more than 100 µg/mL.
